In data set [1] the target is T1, Serine/threonine-protein kinase B-raf (Homo sapiens, UniProt P15056, V600E). In words: Inhibition of full-length B-Raf V600E mutant assessed as reduction in incorporation of radiolabeled phosphate from [gamma-33P]ATP into FSBA-modified wild-type MEK.
The target of data set [2] is T1, Serine/threonine-protein kinase B-raf. The experiment in a line: Inhibition of full-length B-Raf V600E mutant in human MALME-3M cells assessed as reduction in basal ERK1/2 phosphorylation incubated for 1 hr. The data set is classed as cell-based.
The target in data set [3] is Tyrosine-protein kinase ABL1 (Homo sapiens) (UniProt P00519). The experiment in a line: Inhibition of ABL at 1 uM.
For data set [4], the target named is Tyrosine-protein kinase Lck (Homo sapiens) (UniProt P06239). The experiment in a line: Inhibition of LCK at 1 uM.
For data set [5], the target named is Proto-oncogene tyrosine-protein kinase Src (Homo sapiens) (UniProt P12931). In words: Inhibition of SRC at 1 uM.
Data set [6] addresses Tyrosine-protein kinase Fgr (Homo sapiens) (UniProt P09769). In words: Inhibition of FGR at 1 uM.
The target in data set [7] is Vascular endothelial growth factor receptor 2 (Homo sapiens) (UniProt P35968). In words: Inhibition of KDR at 1 uM.
Data set [8] deals with LIM domain kinase 1 (Homo sapiens) (UniProt P53667). The experiment in a line: Inhibition of human LIMK1 at 1 uM in presence of ATP at level equals to ~ Km of ATP.
A short description of data set [9]: Antitumor activity against B-Raf V600E mutant expressing human LOX cells xenografted in mouse assessed as tumor growth inhibition at 30 mg/kg, QD from day 1 to day 4 measured on day 8. The data set is classed as functional. The settings on record: read-out: TGI. The method, boiled down:
(§1)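 Nude mice bearing established LOX (B-Raf V600E) xenografts were dosed at 30 mg/kg once daily on days 1–4, with vehicle controls at 10 ml/kg. Tumor volume was measured on days 1, 3, 5, 8 and 11.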
Background: Xenograft models place foreign cells or tissue in a host animal.

Data set [10] in a line: Antitumor activity against B-Raf V600E mutant expressing human LOX cells xenografted in mouse assessed as tumor growth inhibition at 30 mg/kg, QD from day 1 to day 4 measured on day 5. The data set is classed as functional. The note with it: read-out: TGI. The method, boiled down: as §1
For data set [11], the target named is Serine/threonine-protein kinase B-raf (Homo sapiens) (UniProt P15056). The experiment in a line: Inhibition of human B-raf at 1 uM in presence of ATP at level equals to ~ Km of ATP.
A short description of data set [12]: Oral bioavailability in mouse at 30 mg/kg. The data set is classed as ADME, organism-based. The note with it: in vivo.
A short description of data set [13]: Volume of distribution in mouse at 2.5 mg/kg, iv. Type of data set: ADME, organism-based. On the set-up: dose 2.5 mg/kg, route intravenous. The settings on record: in vivo. The essentials:
(§2)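 Mouse intravenous pharmacokinetics at 2.5 mg/kg. Observed clearance is reported in ml/min/kg and volume of distribution in l/kg.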

A short description of data set [14]: Permeability across human Caco2 cells. The data set is classed as ADME, cell-based. The settings on record: Caco-2, read-out: permeability. The method, boiled down:
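Caco-2 monolayer permeability is reported as a class: low <2 × 10^-6 cm/s, medium 2–8 × 10^-6 cm/s, high >8 × 10^-6 cm/s.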
(In general: Caco-2 cells form a polarised layer with tight junctions and transporters.)

The target of data set [15] is RAF proto-oncogene serine/threonine-protein kinase (Homo sapiens) (UniProt P04049). In words: Inhibition of human C-raf at 1 uM in presence of ATP at level equals to ~ Km of ATP.
Data set [16] is described as follows: AUC in mouse at 30 mg/kg, po. The data set is classed as ADME, organism-based. Details: dose 30 mg/kg, route oral. The note with it: plasma.
Data set [17] is described as follows: Antitumor activity against B-Raf V600E mutant expressing human LOX cells xenografted in mouse assessed as tumor growth inhibition at 30 mg/kg, QD from day 1 to day 4 measured on day 11. Type of data set: functional. The note with it: read-out: TGI. The essentials:
as §1

Data set [18] in a line: Clearance in mouse at 2.5 mg/kg, iv. Details: dose 2.5 mg/kg, route intravenous. The note with it: in vivo. The data set is classed as ADME, organism-based. The essentials: as §2

The results in this text go back to ChEMBL document CHEMBL2021811, “The discovery of potent and selective pyridopyrimidin-7-one based inhibitors of B-RafV600E kinase” (Bioorg Med Chem Lett, 2012).

Each structure is given as a SMILES string. pIC50: −log10 of the molar value. The source made the active and inactive calls. No cut-off for these calls is given here.

Chain of Tyrosine-protein kinase ABL1 (Homo sapiens) (P00519 whole entry): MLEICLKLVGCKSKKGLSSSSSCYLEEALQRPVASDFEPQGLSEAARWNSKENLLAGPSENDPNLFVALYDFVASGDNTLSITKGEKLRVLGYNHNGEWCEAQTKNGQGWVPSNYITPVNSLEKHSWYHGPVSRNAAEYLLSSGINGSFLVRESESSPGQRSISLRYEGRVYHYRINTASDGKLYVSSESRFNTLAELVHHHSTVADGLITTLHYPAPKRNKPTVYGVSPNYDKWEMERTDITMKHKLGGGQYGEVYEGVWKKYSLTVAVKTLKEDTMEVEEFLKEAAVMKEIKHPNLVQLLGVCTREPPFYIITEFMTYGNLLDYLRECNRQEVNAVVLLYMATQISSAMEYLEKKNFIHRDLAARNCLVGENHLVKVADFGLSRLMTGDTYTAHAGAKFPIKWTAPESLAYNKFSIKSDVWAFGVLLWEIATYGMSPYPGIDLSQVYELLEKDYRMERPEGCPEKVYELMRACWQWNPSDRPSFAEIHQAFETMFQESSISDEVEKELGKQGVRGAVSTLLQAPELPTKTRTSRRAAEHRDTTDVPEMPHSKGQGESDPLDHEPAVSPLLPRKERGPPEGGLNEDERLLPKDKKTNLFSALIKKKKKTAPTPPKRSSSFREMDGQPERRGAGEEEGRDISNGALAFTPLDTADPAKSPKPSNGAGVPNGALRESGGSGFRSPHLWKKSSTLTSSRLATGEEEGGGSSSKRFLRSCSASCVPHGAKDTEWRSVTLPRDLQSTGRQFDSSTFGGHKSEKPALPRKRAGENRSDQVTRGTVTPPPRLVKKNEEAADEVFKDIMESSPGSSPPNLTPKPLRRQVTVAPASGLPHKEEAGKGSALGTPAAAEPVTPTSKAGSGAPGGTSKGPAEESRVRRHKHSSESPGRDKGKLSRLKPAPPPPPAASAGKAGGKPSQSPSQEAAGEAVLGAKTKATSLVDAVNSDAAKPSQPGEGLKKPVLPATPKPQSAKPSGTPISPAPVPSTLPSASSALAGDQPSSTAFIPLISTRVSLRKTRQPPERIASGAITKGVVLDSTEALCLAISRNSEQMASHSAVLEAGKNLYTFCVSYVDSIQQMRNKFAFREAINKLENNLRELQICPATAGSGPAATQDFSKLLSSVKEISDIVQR
Chain of Tyrosine-protein kinase Lck (Homo sapiens) (P06239 2-509 limits assumed): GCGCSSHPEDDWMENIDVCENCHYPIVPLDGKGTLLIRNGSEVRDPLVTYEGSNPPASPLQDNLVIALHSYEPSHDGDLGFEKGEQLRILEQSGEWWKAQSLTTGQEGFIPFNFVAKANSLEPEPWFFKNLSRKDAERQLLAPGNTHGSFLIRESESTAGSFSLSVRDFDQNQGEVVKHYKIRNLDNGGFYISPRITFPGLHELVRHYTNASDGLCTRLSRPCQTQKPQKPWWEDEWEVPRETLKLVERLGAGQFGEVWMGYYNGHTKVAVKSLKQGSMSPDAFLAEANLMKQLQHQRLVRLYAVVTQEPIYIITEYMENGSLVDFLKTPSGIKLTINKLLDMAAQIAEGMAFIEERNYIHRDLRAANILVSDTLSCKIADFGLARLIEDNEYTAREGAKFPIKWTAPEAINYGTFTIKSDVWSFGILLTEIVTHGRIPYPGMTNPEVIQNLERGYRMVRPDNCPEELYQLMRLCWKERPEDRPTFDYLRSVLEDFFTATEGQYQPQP
Chain of Vascular endothelial growth factor receptor 2 (Homo sapiens) (P35968 whole entry, the tested form may be a part): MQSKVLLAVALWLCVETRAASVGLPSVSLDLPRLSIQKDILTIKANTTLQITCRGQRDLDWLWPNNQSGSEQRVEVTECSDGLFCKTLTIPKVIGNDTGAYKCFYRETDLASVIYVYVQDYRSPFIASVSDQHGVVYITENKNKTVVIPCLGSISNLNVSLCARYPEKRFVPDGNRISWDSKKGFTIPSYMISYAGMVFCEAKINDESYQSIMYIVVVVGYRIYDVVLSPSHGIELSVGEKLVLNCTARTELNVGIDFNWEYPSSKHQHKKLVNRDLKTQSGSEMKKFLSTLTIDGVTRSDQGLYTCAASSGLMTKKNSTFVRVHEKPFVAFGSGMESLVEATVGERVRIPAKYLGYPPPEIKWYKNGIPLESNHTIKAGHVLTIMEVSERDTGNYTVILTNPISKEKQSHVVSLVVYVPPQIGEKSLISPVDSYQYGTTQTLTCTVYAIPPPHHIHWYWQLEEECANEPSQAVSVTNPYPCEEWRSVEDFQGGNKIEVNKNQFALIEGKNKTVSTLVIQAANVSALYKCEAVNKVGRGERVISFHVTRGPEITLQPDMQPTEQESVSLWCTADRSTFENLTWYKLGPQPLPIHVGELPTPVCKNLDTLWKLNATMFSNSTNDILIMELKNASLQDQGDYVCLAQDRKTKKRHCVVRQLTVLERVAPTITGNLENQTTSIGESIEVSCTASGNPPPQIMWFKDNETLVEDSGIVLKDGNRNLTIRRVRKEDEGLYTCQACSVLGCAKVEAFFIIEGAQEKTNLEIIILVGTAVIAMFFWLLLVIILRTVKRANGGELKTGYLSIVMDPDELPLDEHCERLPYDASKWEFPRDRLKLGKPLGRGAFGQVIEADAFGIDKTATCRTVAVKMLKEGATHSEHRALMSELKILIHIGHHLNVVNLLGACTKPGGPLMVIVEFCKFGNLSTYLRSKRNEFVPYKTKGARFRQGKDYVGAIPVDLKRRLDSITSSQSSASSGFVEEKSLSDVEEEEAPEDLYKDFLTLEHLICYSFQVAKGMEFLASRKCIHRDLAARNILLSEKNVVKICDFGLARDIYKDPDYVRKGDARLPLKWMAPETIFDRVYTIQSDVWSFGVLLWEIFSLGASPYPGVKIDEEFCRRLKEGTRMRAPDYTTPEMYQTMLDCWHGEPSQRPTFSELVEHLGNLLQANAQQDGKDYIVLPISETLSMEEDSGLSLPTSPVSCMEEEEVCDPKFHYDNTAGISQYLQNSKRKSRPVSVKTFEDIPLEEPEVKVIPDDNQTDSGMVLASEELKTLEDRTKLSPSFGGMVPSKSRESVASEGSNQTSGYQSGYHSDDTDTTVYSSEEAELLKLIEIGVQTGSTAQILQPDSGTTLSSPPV
Chain of Tyrosine-protein kinase Fgr (Homo sapiens) (P09769 2-529 limits assumed): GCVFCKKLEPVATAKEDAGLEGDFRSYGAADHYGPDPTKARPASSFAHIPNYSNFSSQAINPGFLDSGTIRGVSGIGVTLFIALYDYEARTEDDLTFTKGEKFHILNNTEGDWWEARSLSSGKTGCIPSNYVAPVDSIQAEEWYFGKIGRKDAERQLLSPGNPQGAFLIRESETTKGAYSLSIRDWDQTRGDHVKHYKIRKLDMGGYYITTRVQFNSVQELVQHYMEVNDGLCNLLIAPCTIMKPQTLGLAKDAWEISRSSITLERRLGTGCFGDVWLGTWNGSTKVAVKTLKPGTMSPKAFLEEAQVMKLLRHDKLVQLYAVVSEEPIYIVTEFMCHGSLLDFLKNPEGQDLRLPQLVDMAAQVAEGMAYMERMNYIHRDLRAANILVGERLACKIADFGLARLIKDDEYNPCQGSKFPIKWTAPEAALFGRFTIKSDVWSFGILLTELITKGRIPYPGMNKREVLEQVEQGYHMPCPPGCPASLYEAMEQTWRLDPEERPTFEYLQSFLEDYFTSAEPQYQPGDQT
T1 sequence (P15056 2-766 V600E limits assumed): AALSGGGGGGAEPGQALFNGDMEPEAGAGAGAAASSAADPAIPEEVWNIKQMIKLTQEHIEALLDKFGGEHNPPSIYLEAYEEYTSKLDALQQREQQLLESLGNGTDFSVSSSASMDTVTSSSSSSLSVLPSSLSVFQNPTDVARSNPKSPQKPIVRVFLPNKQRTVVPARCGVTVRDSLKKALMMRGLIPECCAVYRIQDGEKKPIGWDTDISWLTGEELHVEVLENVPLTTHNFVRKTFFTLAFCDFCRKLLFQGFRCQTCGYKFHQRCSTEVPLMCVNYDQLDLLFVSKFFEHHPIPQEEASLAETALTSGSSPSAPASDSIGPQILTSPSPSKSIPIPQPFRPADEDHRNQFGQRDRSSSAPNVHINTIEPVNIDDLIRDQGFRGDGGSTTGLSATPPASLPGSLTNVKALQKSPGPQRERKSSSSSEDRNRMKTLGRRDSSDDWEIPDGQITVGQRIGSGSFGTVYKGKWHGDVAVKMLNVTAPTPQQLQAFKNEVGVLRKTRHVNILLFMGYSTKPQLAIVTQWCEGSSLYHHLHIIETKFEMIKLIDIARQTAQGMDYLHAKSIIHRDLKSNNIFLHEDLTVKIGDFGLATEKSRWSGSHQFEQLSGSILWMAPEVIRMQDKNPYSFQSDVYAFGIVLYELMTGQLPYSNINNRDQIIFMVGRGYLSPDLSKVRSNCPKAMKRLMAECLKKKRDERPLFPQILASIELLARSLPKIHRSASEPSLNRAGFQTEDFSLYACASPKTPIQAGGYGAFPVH
Chain of Proto-oncogene tyrosine-protein kinase Src (Homo sapiens) (P12931 2-536 limits assumed): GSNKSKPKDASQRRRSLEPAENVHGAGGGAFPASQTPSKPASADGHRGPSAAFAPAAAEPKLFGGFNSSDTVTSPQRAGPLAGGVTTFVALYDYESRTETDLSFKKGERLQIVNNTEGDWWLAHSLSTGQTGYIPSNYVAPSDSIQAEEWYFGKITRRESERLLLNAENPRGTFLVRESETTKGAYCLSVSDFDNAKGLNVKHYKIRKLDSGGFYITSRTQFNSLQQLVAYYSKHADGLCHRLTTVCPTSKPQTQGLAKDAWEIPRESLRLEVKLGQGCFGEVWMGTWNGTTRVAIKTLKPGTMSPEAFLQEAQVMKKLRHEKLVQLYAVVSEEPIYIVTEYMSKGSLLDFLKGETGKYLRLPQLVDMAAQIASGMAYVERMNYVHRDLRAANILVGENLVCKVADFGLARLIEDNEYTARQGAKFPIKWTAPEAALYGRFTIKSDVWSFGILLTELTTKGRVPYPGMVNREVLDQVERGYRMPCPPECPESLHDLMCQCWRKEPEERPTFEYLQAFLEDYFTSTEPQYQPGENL

Regarding `CCCS(=O)(=O)Nc1ccc(F)c(-c2cc3cnccc3cn2)c1F`, the negative-log IC50 (pIC50) (as a rule, the negative decadic logarithm of the IC50, by convention in mol/L) in [1] was 6.62; in [2], 6.15.

Regarding `CCCS(=O)(=O)Nc1ccc(F)c(-c2cc3cnc(Nc4cccnc4)nc3n(C)c2=O)c1F`, the pIC50 in data set [1] was 9.30; in data set [2], 8.52. Also, the inhibition in [3], in data set [4], in data set [5], in [6] and in data set [7] was more than 90% each time.

For the compound `CCCS(=O)(=O)Nc1ccc(C)c(-c2ccc3nc(N)ncc3c2)c1`, the negative logarithm of the IC50 (pIC50) in data set [1] is 6.89; in data set [2], less than 5.00.

With `CCCS(=O)(=O)Nc1ccc(F)c(-c2cc3cncc(Br)c3cn2)c1F`, the pIC50 in data set [1] is 7.14; in [2], 6.33.

On to `CCCS(=O)(=O)Nc1ccc(F)c(-c2ccc3ccncc3c2)c1F`, for which, in data set [1], the negative-log IC50 (pIC50) is 6.47.

Regarding `CCCS(=O)(=O)Nc1ccc(F)c(-c2cc3cnc(Nc4ccccc4)nc3n(C)c2=O)c1F`, the negative logarithm of the IC50 (pIC50) in data set [1] was 9.30; in data set [2], 8.30. The inhibition in [3], in data set [4], in data set [5], in [6] and in data set [7] was more than 90% throughout.

`CCCS(=O)(=O)Nc1ccc(F)c(-c2cc3cnccc3c(=O)n2C)c1F`: the pIC50 in [1] is 7.15; in data set [2] it was 6.35.

Take `CCCS(=O)(=O)Nc1ccc(F)c(-c2cc3cnc(Nc4cnn(C)c4)nc3n(C)c2=O)c1F`: the pIC50 in data set [1] is 9.40; in data set [2], 9.00. Further, the inhibition in data set [3], in data set [4], in [5], in [6] and in data set [7] was more than 90% each time.

For `CCCS(=O)(=O)Nc1ccc(F)c(-c2cc3cnccc3n(CCc3ccccc3)c2=O)c1F`, the negative-log IC50 (pIC50) was 7.89 in [1] and 5.93 in [2].

For `CCCS(=O)(=O)Nc1ccc(F)c(-c2cc3cnc(NC4CCOCC4)nc3n(C)c2=O)c1F`, the pIC50 is 7.82 in data set [1] and 7.14 in data set [2].

Regarding `CCCS(=O)(=O)Nc1ccc(F)c(-c2cc3cnc(NCC4CC4)nc3n(C)c2=O)c1F`, the negative logarithm of the IC50 (pIC50) was 8.52 in data set [1] and 7.57 in data set [2]. In data set [8], the inhibition (usually the relative decrease from the control value, in per cent) is more than 80%. Also, the inhibition in vivo at 30 mg/kg turned out to be 96% in data set [9], 74% in data set [10] and 97% in data set [17]. Besides, the inhibition result in [11] and in data set [15] was “Active” throughout. In data set [12], the bioavailability (in general, dose-corrected exposure relative to a reference, in per cent) was found to be 33%. Moreover, the Vd (usually the apparent volume that relates the amount in the body to the concentration in plasma or blood) in [13] turned out to be 0.46 L/kg. Further, the Papp in data set [14] was more than 8 ×10⁻⁶ cm/s. Moreover, the exposure (AUC) – broadly, concentration integrated over time – in [16] amounted to 133 µM·h. In data set [18], the clearance (commonly the rate of elimination divided by the concentration) came to 3 mL/min/kg.

In the case of `CCCS(=O)(=O)Nc1ccc(F)c(-c2ccc3ccncc3n2)c1F`, the pIC50 in data set [1] was 5.44.

On to `CCCS(=O)(=O)Nc1ccc(F)c(-c2cc3cnc(NC)nc3n(C)c2=O)c1F`, for which the negative logarithm of the IC50 (pIC50) in data set [1] was 8.05; in [2] it was 7.35.

In the case of `CCCS(=O)(=O)Nc1ccc(F)c(-c2cc3cnc(N)nc3n(C)c2=O)c1F`, the values for the negative-log IC50 (pIC50) in data set [1] and in data set [2] were 8.00 and 7.03, respectively.

In the case of `CCCS(=O)(=O)Nc1ccc(F)c(-c2cc3cnc(NCCO)nc3n(C)c2=O)c1F`, the pIC50 in [1] is 8.22; in data set [2] it was 7.51. In data set [12], this compound displayed a bioavailability of 18%. The compound further registered a Vd in data set [13] of 1 L/kg. Moreover, in [14], the Papp is more than 8 ×10⁻⁶ cm/s. In data set [16], this compound came in with an AUC of 1 µM·h. In addition, the clearance in data set [18] amounted to 74 mL/min/kg.

The compound `CCCS(=O)(=O)Nc1ccc(F)c(-c2cc3cnc(NCCCO)nc3n(C)c2=O)c1F` had a Vd in data set [13] of 20 L/kg. Also, the pIC50 in [2] is 7.39. Also, the Papp in [14] is more than 8 ×10⁻⁶ cm/s. This compound displayed an area under the curve (AUC) in data set [16] of 20 µM·h.

With `CCCS(=O)(=O)Nc1ccc(F)c(-c2ccc3nc(N)ncc3c2)c1`, in [1], the pIC50 is less than 5.00.

As for `CCCS(=O)(=O)Nc1ccc(F)c(-c2ccc3cc(N)ncc3c2)c1F`, in data set [1], the pIC50 is 6.26.

For `CCCS(=O)(=O)Nc1ccc(F)c(-c2ccc3nc(N)ncc3c2)c1F`, the pIC50 in data set [1] was 6.85; in [2] it was 6.17.

With `CCCS(=O)(=O)Nc1ccc(F)c(-c2cc3ccncc3[nH]2)c1F`, the negative logarithm of the IC50 (pIC50) in data set [1] was less than 5.00.
